Only some compounds are listed: those with a hit (about 1.4% of all), similar ones and a draw of the others.
Rce1 inhib = blocks yeast Ras-converting enzyme; actives 0.27% (n = 290,000); calls only; yeast membranes, quenched prenylated peptide cleavage fluorescence;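 active = fall in fluorescence gain of 50% or more versus controls, with final raw signal at or below 3038400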;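 also: plate controls were neutral control wells for no effect and wells lacking membranes for full effect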
FXIa inh 1536 = blocks human coagulation factor XIa protease activity | P03951 | purified FXIa, Boc-Glu-Ala-Arg-AMC fluorogenic substrate | inhibition, % at 5 µM | actives 0.14% (n = 220,000) | AID 798;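 active = inhibition of at least 40%; inactive = inhibition below 40%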;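 also: fluorescence of freed AMC excited at 355 nm; 0% = enzyme without compound and 100% = no enzyme blank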
CTSL1 counter = blocks F. hepatica cathepsin L1 in PFM18AAP counter-screen. recombinant F. hepatica cathepsin L1, Z-Leu-Arg-MCA fluorescence. inhibition, % at 5.96 µM. actives 0.49% (n = 300,000);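 active = inhibition above the mean of all tested compounds plus 3 SD, set per screening campaign, cut at about 17% in these data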;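 also: 0% = plate median of test compound wells and 100% = 1 µM Z-Phe-Ala-diazomethylketone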
KLK5 inh = blocks human kallikrein 5 protease activity; Q9Y337; recombinant hK5, fluorogenic AMC substrate cleavage; inhibition, % at 5 µM; actives 0.59% (n = 210,000); AID 873;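 active = inhibition of 40% or more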;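 also: 0% = enzyme controls without compound and 100% = no-enzyme blanks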
FXIIa inh = blocks human coagulation factor XIIa protease activity. inhibition, % at 5 µM. AID 800. actives 0.3% (n = 220,000). P00748. purified FXIIa, Boc-QGR-AMC fluorogenic substrate, 2 h; in the data active = inhibition above about 40%;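 also: 0% = enzyme with no compound and 100% = blank without enzyme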
Target sequence (P00748 20-372 limits assumed): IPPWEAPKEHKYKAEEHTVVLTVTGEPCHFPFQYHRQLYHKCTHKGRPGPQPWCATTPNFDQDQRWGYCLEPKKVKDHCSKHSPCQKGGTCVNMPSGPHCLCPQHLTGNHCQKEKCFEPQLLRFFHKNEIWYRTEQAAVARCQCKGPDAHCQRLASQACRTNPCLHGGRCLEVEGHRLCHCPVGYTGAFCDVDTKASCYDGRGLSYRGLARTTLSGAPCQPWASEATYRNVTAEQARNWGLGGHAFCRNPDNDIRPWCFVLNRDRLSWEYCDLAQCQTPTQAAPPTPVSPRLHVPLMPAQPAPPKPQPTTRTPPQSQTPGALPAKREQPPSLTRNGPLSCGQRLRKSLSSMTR
Target sequence (P00748 373-615 limits assumed): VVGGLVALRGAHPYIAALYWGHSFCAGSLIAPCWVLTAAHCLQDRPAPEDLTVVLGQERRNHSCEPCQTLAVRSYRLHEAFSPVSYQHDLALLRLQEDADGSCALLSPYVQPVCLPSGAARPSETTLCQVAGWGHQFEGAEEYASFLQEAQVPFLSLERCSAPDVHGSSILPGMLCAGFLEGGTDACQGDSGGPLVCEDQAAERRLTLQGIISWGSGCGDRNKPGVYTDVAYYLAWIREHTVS
thrombin 1536 = inhibitors of human thrombin | AID 1046 | alpha-thrombin, Boc-VPR-AMC fluorogenic substrate cleavage | P00734 | actives 0.26% (n = 220,000) | inhibition, % at 5 µM;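 active = inhibition at or above 40%; inactive = inhibition below 40%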;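 also: 0% = enzyme with no compound and 100% = wells without enzyme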
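Material: human alpha-thrombin protein; Also added: Boc-VPR-AMC substrate, 15 µM final; Timing: enzyme reaction carried out at room temperature; Signal: fluorescence, ex 355 nm, em 460 nm; Measure: % inhibition of thrombin; Controls: enzyme without compound as high, wells lacking enzyme as low.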
* = called active by the depositor; i = inactive; . = not tested or not shown; + = active, no number.

SMILES	Rce1 inhib	FXIa inh 1536	CTSL1 counter	KLK5 inh	FXIIa inh	thrombin 1536
CCCCC[C@H](O)/C=C/[C@H]1[C@H](O)CC(=O)[C@@H]1CCCCCCC(=O)O	i	.	-2	.	.	.
CCOC(=O)c1c(NC(=O)c2cccc(N3C(=O)CCC3=O)c2)sc(C)c1C	+	-5	6	-3	4	-7
O=C(O)c1ccc(-n2c(O)c(C=C3N=c4ccccc4=N3)sc2=S)cc1	i	1	3	2	11	3
CC(=O)C1=C(C)NC(C)=C(C(C)=O)C1c1ccccc1	i	0	-3	2	5	2
O=C(NC1CCCCC1)c1ccc(Br)o1	i	1	1	83*	8	15
CCCCOc1cccc(C(=O)N(Cc2ccccc2)C2CCS(=O)(=O)C2)c1 (stereo unspecified)	i	.	5	.	.	.
O=C(OCCCOC(=O)c1ccc([N+](=O)[O-])o1)c1ccc([N+](=O)[O-])o1	i	.	23*	.	.	.
COc1cccc(NC(=O)C2CCN(S(=O)(=O)c3ccc4c(c3)C(C)(C)C(=O)N4C)CC2)c1	i	.	-3	.	.	.
COc1ccc(CCn2c(C)cc(C(=O)CCl)c2C)cc1OC	i	30	44*	24	103*	.
COc1cc(OC)c(C2CC(=O)N3CN(c4ccccc4C)CSC3=C2C#N)cc1OC (stereo unspecified)	i	6	31*	-4	7	5
C=CCOc1ccc(-c2nc3c(c(=O)[nH]c(=O)n3CCCC)n2C)cc1Br	i	.	-2	.	.	.
COc1ccc(OC)c(CNc2ccc([N+](=O)[O-])cc2C)c1	i	5	1	0	100*	-4
CC(C)C[C@@H]1NC(=O)[C@H](Cc2ccc(O)cc2)NC(=O)[C@H](CCC(N)=O)NC(=O)c2cc([N+](=O)[O-])cc(I)c2NCC[C@@H](C(N)=O)NC1=O	i	23	12	-3	34	5
Cc1cc(/C=C(\C#N)C(=O)Nc2ccc(Cl)cc2)c(C)n1-c1ccc(N2CCOCC2)c([N+](=O)[O-])c1	i	12	1	-4	20	4
O=C(O)C[C@H](O)C[C@H](O)/C=C/c1c(C2CC2)nc2ccccc2c1-c1ccc(F)cc1	i	.	.	.	.	.
CC(C)CCNC(=O)CCCn1c(=O)[nH]c2ccc(Br)cc2c1=O	i	-8	-2	8	4	-3
Cc1ccc(NC(=O)CSc2nc3[nH]ncc3c(=O)[nH]2)c(C)c1	i	3	-1	1	8	2
CC(C)[C@H](NC(=O)C1(c2ccccc2)CCN(C(=O)OC(C)(C)C)CC1)C(=O)O	i	-3	27*	-18	12	-8
CCCC[n+]1c2ccccc2cc2ccccc21	i	.	-4	.	.	.
CC1=Nc2ccccc2/C1=C\c1nc(-c2ccccc2)oc1O	i	4	17*	14	14	-1
CC(C)C(NC(=O)c1ccccc1NC(=O)c1ccccc1)C(=O)NCCCn1ccnc1 (stereo unspecified)	i	.	10	.	.	.
COc1ccc(NC(NC(=O)c2cccnc2)C(Cl)(Cl)Cl)cc1 (stereo unspecified)	i	29	-5	14	55*	12
O=C1C[C@H]2[C@H](CO)[C@@H](OC(=O)c3ccc(-c4ccccc4)cc3)C[C@H]2O1	i	17	1	72*	10	19
Cc1ccc(C(=O)NC(NC(=S)Nc2ccc(S(N)(=O)=O)cc2)C(Cl)(Cl)Cl)cc1 (stereo unspecified)	i	-4	-2	44*	2	30
C/C(=N\NC(=O)c1cccs1)C(C)(C)C	i	0	3	-9	6	-8
SMILES	Rce1 inhib	FXIa inh 1536	CTSL1 counter	KLK5 inh	FXIIa inh	thrombin 1536
COC(C[C@@H]1O[C@@H]1[C@@H](O)[C@H](C)OCc1ccccc1)OC	i	-5	.	-4	8	-4
CCOC(=O)C1=C(N)OC(CCl)=C(C#N)C1c1ccsc1 (stereo unspecified)	i	5	60*	-13	9	-2
O=C1[C@@H]2CSCN2C(=O)CN1Cc1ccc(F)cc1	i	0	0	2	11	0
Cc1[nH]c(=O)[nH]c(=O)c1S(=O)(=O)Nc1cccc(C(F)(F)F)c1	i	.	.	.	.	.
COc1ccc(-c2oc(NC(=O)CCl)c(C#N)c2-c2ccc(OC)cc2)cc1	i	2	61*	-12	-11	-9
Cn1ncc(Oc2ccc([N+](=O)[O-])cc2)c(Cl)c1=O	i	25	3	71*	42*	-1
NC(=S)Nc1ccc(Oc2ccc(NC(N)=S)cc2)cc1	i	0	3	-3	1	-4
O=C(Nc1ccccc1C(=O)N1CCCC1)c1ncoc1-c1cccc(Cl)c1	i	.	0	.	.	.
C=C(C)COc1ccc(-c2ncncc2Oc2ccc(OC)cc2)c(O)c1	i	11	1	43*	20	10
CCOC(=O)Cn1c(=O)oc2cc(S(=O)(=O)N3CCN(C(=O)c4ccco4)CC3)ccc21	i	8	-1	-15	10	0
CCCN(CCC)CCNC(=O)C(NS(=O)(=O)c1ccc2c(c1)CCC(=O)N2)c1ccccc1 (stereo unspecified)	i	-4	31*	-25	2	-7
CN(C)CC/C=C1\c2ccccc2Sc2ccc(Cl)cc21	i	8	1	-8	11	2
Cc1cc(C(=O)CSc2nnc(N)s2)c(C)n1CCc1ccc(Cl)cc1	i	8	2	-13	17	-6
Cc1ccc2c(C)c(C(=O)N(Cc3ccc(F)cc3)C3CCS(=O)(=O)C3)oc2c1 (stereo unspecified)	+	.	1	.	.	.
CN1C(=O)C(C)(C)c2cc(S(=O)(=O)N3CCCC(C(=O)NCc4ccccc4Cl)C3)ccc21 (stereo unspecified)	i	.	-1	.	.	.
COc1ccccc1C(=O)Nn1c(C)nc2ccccc2c1=O	i	.	-7	.	.	.
O=C(CSc1nc2ccccc2n1CC(=O)N1CCCC1)N1CCN(C(=O)c2ccco2)CC1	.	-2	27*	-5	10	-2
CC(=O)N(C)c1ccc(NC(=O)/C=C/c2ccccc2Cl)cc1	+	-2	4	2	9	-1
O=C(c1cc(-c2ccccc2)nc2ccccc12)N1CCN(c2ccccn2)CC1	+	17	-5	-20	15	-12
COc1ccccc1NC1=C(N2CCCCC2)C(=O)c2ccccc2C1=O	i	1	62*	-14	6	-1
Cc1nn(CCC(=O)O)c2nc(-c3cccnc3)cc(C(F)(F)F)c12	+	2	-1	-2	9	0
O=C(/C=C/c1ccco1)NCC1CCCO1 (stereo unspecified)	i	-13	34*	-12	0	-11
CCCCCCCCCCC[N+](C)(C)CC/C=C1/c2ccccc2Sc2ccc(Cl)cc21	+	.	-1	.	.	.
CC(=O)Cc1nsc(NC(=O)c2ccc(-c3cccc(C(F)(F)F)c3)o2)n1	i	3	0	2	12	3
